Results gathered from unrelated publications.
Lines come from different studies, so protocols differ.
Target: Phosphatidylinositol 3-kinase catalytic subunit type 3 (PIK3C3, Homo sapiens, UniProt Q8NEB9)

With Cc1cnn2ncc(-c3ccnc(N(C)C)n3)c2c1 the remaining binding was 87% (binding; 1 µM).
The remaining binding of CO[C@@H](C)c1c(Nc2ccc([C@H](N(C)C(=O)C3CCS(=O)(=O)CC3)C(F)(F)F)cc2)cnc2cc(Cl)nn12 is reported as 100% (cell-free assay; competition with immobilised ligand; 1 µM).
CN(CCCC(F)(F)F)c1nccc(-c2cnn3ncccc23)n1 has a remaining binding of 100% (binding; 1 µM).
For c1cncc(-c2cccc(Nc3nccc(NC4CCCCC4)n3)c2)c1, the remaining binding was 21% (binding; competition with immobilised ligand; 10 µM).
The remaining binding of O=C(NCC1CCOCC1)c1n[nH]cc1NC(=O)c1c(F)cccc1F is reported as 97% (binding; competition with immobilised ligand; 1 µM).
O=C(NC[C@@H]1[C@H]2CN(C(=O)OCc3cc(C(F)(F)F)cc(C(F)(F)F)c3)C[C@@H]12)c1ccc2[nH]nnc2c1 has a remaining binding of 72% (cell-free assay; competition with immobilised ligand; 1 µM).
O=C(NCCCN1CCOCC1)c1ccc(Nc2ncc(Cl)c(-c3ccc(Cl)s3)n2)cc1 gave a remaining binding of 33% (binding; competition with immobilised ligand; 1 µM).
CC1=C(C#N)C(c2ccc3c(c2)c(NC(=O)c2ccccc2C)nn3C)C(C#N)=C(C)N1 has a remaining binding of 87% (cell-free assay; competition with immobilised ligand; 1 µM).
For COc1ncc2cc3ccccc3nc2c1C#N, the remaining binding was 92% (cell-free assay; competition with immobilised ligand; 5 µM).
Cc1c(NC(=O)c2cc(C(N)=O)nc3cc(F)ccc23)c(C(F)(F)F)nn1Cc1ccc(C(C)(C)C)cc1 has a remaining binding of 100% (cell-free assay; competition with immobilised ligand; 1 µM).
For C[C@@H](c1ccc(-n2cnc3c(N)ncnc32)cc1)N1CCc2nn(C)c(Cc3ccccc3)c2C1=O, the remaining binding was 76% (binding; competition with immobilised ligand; 0.1 µM).
Cc1cnc(Nc2ccc(C(=O)N3CCC(N4CCCC4)CC3)cc2)nc1-c1cc2ccccc2s1 has a remaining binding of 14% (binding; competition with immobilised ligand; 1 µM).
The remaining binding of O=C(O)[C@@H]1[C@@H](Cn2nnc3ccccc3c2=O)CC[C@H]1C(=O)c1ccc(OCCC2CCOCC2)cc1 is reported as 96% (cell-free assay; competition with immobilised ligand; 1 µM).
The remaining binding of CN(C)c1nccc(-c2cnc3ncccn23)n1 is reported as 48% (binding; 1 µM).
With COc1cnc(Nc2cccc(S(N)(=O)=O)c2)nc1N1CCN(c2ccccc2)CC1 the remaining binding was 76% (binding; competition with immobilised ligand; 1 µM).
N[C@H]1CCN(c2nccc(-c3cnn4ncccc34)n2)C1 has a remaining binding of 77% (binding; 1 µM).
For O=C(c1ccc(Nc2ncc(Cl)c(-c3cc4ccccc4s3)n2)cc1)N1CCC(N2CCCC2)CC1, the remaining binding was 53% (binding; competition with immobilised ligand; 1 µM).
The remaining binding of C[C@@H]1CCN(c2nccc(-c3cnn4ncccc34)n2)C1 is reported as 70% (binding; 1 µM).
For O=C(N[C@H]1CCCCC/C=C\C2C[C@@]2(C(=O)O)NC(=O)[C@@H]2C[C@@H](Oc3ccncc3)CN2C1=O)OC1CCCC1 (stereo partly drawn), the remaining binding was 100% (cell-free assay; competition with immobilised ligand; 1 µM).
CN(C)c1nccc(-c2cnn3ncccc23)n1 has a remaining binding of 100% (binding; 1 µM).
The remaining binding of C=CC(=O)N1CCC(C(=O)NCC(=O)N2CCN(c3nc(-c4cnc(N)nc4C(F)F)nc(N4CCOCC4)n3)CC2)CC1 is reported as 4.5% (binding; competition with immobilised ligand; 1 µM).
